TRPC6 inhibitor: mouse TRPC6 channel inhibition; Q61143; HEK293-TRPC6, membrane potential dye, ACh-evoked depolarization; hits give low values; B-score at 10 µM; 1.1% of 310,000 active; AID 2553;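 active = B-score under library mean minus 3 SD, initial fluorescence not abnormally high, positive integrated signal ratio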;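 also: B-score derived from integrated fluorescence ratio over the kinetic read; more negative B-score means stronger inhibition of depolarization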
Target sequence (Q61143 whole entry, looked up): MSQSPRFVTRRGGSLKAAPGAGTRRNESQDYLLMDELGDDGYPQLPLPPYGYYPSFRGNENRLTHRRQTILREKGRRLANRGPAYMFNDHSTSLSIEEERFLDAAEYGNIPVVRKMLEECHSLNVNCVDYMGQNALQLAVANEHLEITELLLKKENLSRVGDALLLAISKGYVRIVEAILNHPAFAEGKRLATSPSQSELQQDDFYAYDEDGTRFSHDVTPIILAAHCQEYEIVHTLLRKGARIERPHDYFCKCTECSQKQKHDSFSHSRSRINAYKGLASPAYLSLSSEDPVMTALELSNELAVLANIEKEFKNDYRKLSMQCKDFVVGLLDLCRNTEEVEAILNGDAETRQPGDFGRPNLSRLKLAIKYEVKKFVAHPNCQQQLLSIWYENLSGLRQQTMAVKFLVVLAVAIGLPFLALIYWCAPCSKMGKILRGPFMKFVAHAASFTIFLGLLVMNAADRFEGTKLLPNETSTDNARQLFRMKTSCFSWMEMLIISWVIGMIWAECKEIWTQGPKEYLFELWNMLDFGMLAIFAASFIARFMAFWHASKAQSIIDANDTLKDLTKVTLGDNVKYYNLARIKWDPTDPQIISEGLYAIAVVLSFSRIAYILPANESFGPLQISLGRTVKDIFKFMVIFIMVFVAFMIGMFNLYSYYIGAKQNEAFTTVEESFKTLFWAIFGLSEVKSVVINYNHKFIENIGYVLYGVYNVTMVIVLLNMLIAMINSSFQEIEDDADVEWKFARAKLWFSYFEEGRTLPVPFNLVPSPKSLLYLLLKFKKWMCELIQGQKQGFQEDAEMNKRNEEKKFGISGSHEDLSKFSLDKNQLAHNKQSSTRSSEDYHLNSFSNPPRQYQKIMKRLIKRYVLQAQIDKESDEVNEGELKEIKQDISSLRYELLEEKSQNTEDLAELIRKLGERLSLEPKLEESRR
CR mimetic SO: caloric restriction mimetics inhibiting age-related superoxide in yeast. superoxide response (% of plate mean), % at 10 µM. S. cerevisiae aged cells, superoxide DHE fluorescence; hits give low values. 0.18% of 330,000 active;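 active = superoxide response under a set limit, about three screen SD below normal, cut at about 65% in these data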;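 also: yeast aged for seven days with compound at 30 °C before DHE staining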
TRPC6 act: activates the mouse TRPC6 cation channel; Q61143; HEK293-TRPC6 membrane potential dye fluorescence; hits give high values; B-score at 10 µM; 0.13% of 310,000 active; AID 2550;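 active = B-score of the integrated fluorescence ratio above library mean plus 3 SD, and starting fluorescence ratio within library mean plus 5 SD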;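 also: higher score means more depolarization so channel activation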
TRPC4 act: TRPC4 (mouse) channel activation | Q9QUQ5 | B-score at 10 µM | AID 2237 | HEK293 TRPC4beta/mu-opioid, Fluo4 calcium fluorescence; hits give high values | 0.49% of 310,000 active;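 active = B-score above 5 SD of library B-scores, and initial fluorescence ratio not above library mean plus 5 SD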;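 also: positive B-score marks a calcium rise read as TRPC4 activation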
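Incubation: 45 min room-temperature Fluo4 loading, 110 s read / System: HEK293 cells stably co-expressing mouse TRPC4beta and mu-opioid receptor / Signal: Fluo4 fluorescence, kinetic / Control set: buffer (low) and maximal DAMGO (high) / Measure: integrated baseline-normalised fluorescence ratio, converted to per-well B score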
TRPC4 potent: allosteric potentiators of mouse TRPC4 channel. AID 2227. HEK293 TRPC4beta/mu-opioid, DAMGO EC20, Fluo-4 Ca2+ flux; hits give high values. B-score at 10 µM. Q9QUQ5. 0.42% of 310,000 active;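 active = B-score of calcium response area above 5 SD of library B-scores, with initial fluorescence ratio within 5 SD of library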
TRPC4 block: inhibitors of mouse TRPC4 channel. B-score at 10 µM. HEK293 TRPC4beta/mu-opioid, DAMGO-evoked Fluo4 calcium flux; hits give low values. Q9QUQ5. 0.39% of 300,000 active;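 active = B-score over 3 SD under the library average, no early fluorescence shift, positive overall ratio signal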
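Assay system: HEK293 cells with stable TRPC4beta plus mu-opioid receptor expression. Dosing: single dose. Measured by: Fluo4 Ca2+ flux fluorescence. Also added: DAMGO in two steps, submaximal then maximal. Read-out: B score from integrated Fluo4 fluorescence ratio.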
A number is an active result; n = inactive; x = no result shown. The list is not random: actives were taken first. Their share in the collection is about 2.3%.

SMILES | TRPC6 inhibitor | CR mimetic SO | TRPC6 act | TRPC4 act | TRPC4 potent | TRPC4 block
COc1ccc(NC(=O)C/C(C)=N/NC(=O)COc2ccc(OC)cc2)cc1 | n | n | n | n | n | n
COc1ccc(NC(=O)Cn2c(=O)n(-c3ccc(CC(=O)NCc4ccco4)cc3)c(=O)c3ccccc32)cc1 | n | n | n | n | n | n
CCNC(=S)N1CCC(Cc2ccccc2)CC1 | n | n | n | n | n | n
CC1=NN(c2ccccc2)C(=O)/C1=C/c1ccc(Cl)cc1 | n | n | n | n | 10 | n
CN1CCN(/N=C/c2ccc(N(c3ccccc3)c3ccccc3)cc2)CC1 | n | n | n | n | n | n
O=C(CNC(=O)c1ccc(N2CCCC2=O)cc1)Nc1ccc(F)c(F)c1F | x | n | x | x | x | x
Cc1ccc(S(=O)(=O)NC(C)(C)CSc2ncccn2)cc1 | n | n | n | n | n | n
Cc1ccc(CC(CC(=O)O)C(=O)NCC23CC4CC(CC(C4)C2)C3)cc1 (centres undefined) | n | n | n | n | 14 | n
Clc1ccc(OCCCc2nc(-c3cccnc3)no2)c(Cl)c1 | n | n | n | n | n | n
CCN1CCN(c2ccc(S(=O)(=O)N3CCOCC3)cc2NC(=O)c2cc(Cl)nc3ccccc23)CC1 | n | n | n | 47 | n | n
CCCCC(c1nnnn1CC1CCCO1)N1CCN(Cc2ccccc2)CC1 (centres undefined) | n | n | n | 93 | n | -6
CCCCN(C(=O)c1cccc2c(=O)c(C)c(-c3ccccc3)oc12)c1ccccc1 | n | x | n | n | 32 | n
Cc1cccc(NC(=S)NCC(c2cccnc2)N(C)C)c1 (centres undefined) | n | n | n | 103 | n | n
O=C(CCc1ccccc1)NNC(=S)NC(=O)c1ccc(Cl)cc1 | n | n | n | 211 | n | n
COc1cc(CC(=O)OCc2cccc([N+](=O)[O-])c2)cc(OC)c1OC | n | n | n | n | n | n
CCOC(=O)C1=NNC(C(=O)c2ccc(Cl)cc2)C1c1ccc(OC)cc1 (centres undefined) | n | n | n | n | 15 | n
O=C(Cc1ccccc1[N+](=O)[O-])OCc1cccc([N+](=O)[O-])c1 | n | n | n | n | n | -6
CCOC(=O)CSc1nc(-c2ccccc2)nc2ccc(C)cc12 | n | n | n | n | n | n
O=C(CNCC1CCCCC1)Nc1ccc(N2CCCCC2)cc1 | n | n | n | n | n | n
Cc1cccn2c(=O)c(/C=C(\C#N)C(N)=O)c(N3CCN(c4ccccc4)CC3)nc12 | n | n | n | n | 12 | n
C=CCn1c(CNC(=O)c2ccco2)nnc1SCC(=O)N1c2ccccc2Sc2ccccc21 | n | n | n | n | n | n
CN1CCN(NC(=O)c2ccc(Cl)c([N+](=O)[O-])c2)CC1 | n | n | n | 44 | n | n
Cc1ccc2ccccc2c1NC(=O)c1ccco1 | n | n | n | n | n | n
O=C(CCl)NC(=O)NC12CC3CC(CC(C3)C1)C2 | n | n | n | n | n | -6
O=C(OC1C2CCC1C1CN(CCc3ccccc3)CC12)c1ccccc1 (centres undefined) | n | n | n | n | n | -6
SMILES | TRPC6 inhibitor | CR mimetic SO | TRPC6 act | TRPC4 act | TRPC4 potent | TRPC4 block
CCOc1cc(CNC2CCCC2)cc(Cl)c1OCc1ccccc1 | n | n | n | n | n | -6
CCn1c2ccc(C)cc2c2nnc(NN)nc21 | n | n | n | n | n | n
Nc1nc(-c2ccc(-n3nncc3-c3ccco3)cc2)cs1 | n | n | n | n | n | -5
O=C(CCCCn1c(=O)c2ccccc2n(Cc2ccccc2F)c1=O)NC1CCN(Cc2ccccc2)CC1 | n | n | n | n | 12 | n
CCOC(=O)c1c(NC(=O)C2CCCCC2C(=O)O)sc2c1CCCCC2 (centres undefined) | n | n | n | n | n | -7
CCC(=O)Nc1cccc(-n2nnnc2SCC(=O)N2CCCCC2)c1 | n | n | n | n | 10 | n
Cc1ccc(S(=O)(=O)N2CCN(C(=O)N(C)C)CC2)cc1C | n | n | n | n | n | n
Cc1nc(N2CCCCC2)sc1C(=O)c1ccc(SCCO)c([N+](=O)[O-])c1 | n | n | n | n | n | n
Cc1ccccc1CN1N=C(/C=C/c2ccccc2)CCC1=O | n | n | n | n | 14 | n
COc1ccc(Cn2nnnc2C(c2cc3cccc(C)c3[nH]c2=O)N2CCN(C)CC2)cc1 (centres undefined) | n | n | n | 98 | n | n
O=C(O)CN1C(c2ccccc2O)Nc2ccc(Br)cc2C1c1ccccc1 (centres undefined) | n | x | n | n | n | -5
Cc1cccc2cc(C(c3nnnn3Cc3ccccc3)N3CCN(C)CC3)c(=O)[nH]c12 (centres undefined) | n | n | n | 47 | n | n
c1cncc(-c2nc(NCC3CCCO3)c3ccccc3n2)c1 (centres undefined) | n | n | n | n | n | n
CC1CCN(CCNC(=O)C2CCCN(S(=O)(=O)c3cccc4nsnc34)C2)CC1 (centres undefined) | n | n | n | n | 12 | n
CC(=O)NC(CCS(C)(=O)=O)C(=O)Nc1ccc(Cl)c(Cl)c1 (centres undefined) | n | n | n | n | n | n
CC1CC(C)CN(CCCNC(=O)c2ccc(N3CCCC3=O)cc2)C1 (centres undefined) | n | n | n | n | 25 | n
Cc1ccc(C(C)(C)C)cc1S(=O)(=O)Nc1nc2ccccc2nc1Cl | n | n | n | n | n | -6
COc1ccc(-c2cc3nc(C)cc(C)n3n2)cc1 | n | n | n | n | n | n
Cc1cccc(C(=O)NCC(=O)OCC(=O)N2CCN(S(=O)(=O)c3ccc(C)cc3C)CC2)c1 | x | n | x | x | x | x
O=C(O)C1C(=O)NCC1c1ccccc1 (centres undefined) | n | n | n | n | n | n
O=C(N/N=C/c1ccc2c(c1)OCO2)C1COc2ccccc2O1 (centres undefined) | n | n | n | n | n | n
OCCN(CCO)c1ncnc2c1sc1nc(N3CCOCC3)c3c(c12)CCCC3 | n | n | n | n | 15 | n
CCc1nnc(NC(=O)CSc2nccn2-c2cc(C)cc(C)c2)s1 | n | n | n | n | n | n
CC(C)C(=O)Nc1c2c(nc3ccccc13)N(C)CC2 | n | n | n | n | n | n
Cc1ccc2ncnc(NCCCN3CCOCC3)c2c1 | n | n | n | n | n | n
O=S(=O)(c1ccc(F)cc1)n1ccc(-c2cccc(OCc3ccc(Cl)cc3Cl)c2)n1 | n | n | n | n | n | n
O=C(NN1CCOCC1)c1ccc(Cl)c([N+](=O)[O-])c1 | n | n | n | n | n | n
CCC(C)(C(=O)NC1CCCC1)N(Cc1ccco1)C(=O)Cc1cccs1 (centres undefined) | n | n | n | n | n | n
O=C(c1ccc(S(=O)(=O)Nc2ccccc2)cc1)N1CCCC(C(F)(F)F)C1 (centres undefined) | n | n | n | 54 | n | n
O=C(C1=C[C@@H](c2ccc(C(F)(F)F)cc2)C[C@@H](OCCCCO)O1)N1CCOCC1 | n | n | n | n | n | n
